Screening results: PubChem BioAssay, several laboratories
beta cell repl: MIN6 beta-cell proliferation induction; MIN6 cells proliferation, ATPlite luminescence, 48 h; cells starved in 0.2% serum; 100% = growth in 10% serum; proliferation, % at 10 µM; actives 0.29% (n = 330,000); AID 2380;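 active = compounds whose signal lies at least 3.5 SD above the mean of all wells on their plate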;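 also: 0% = DMSO-treated cells in low-serum medium and 100% = 10% serum control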
Myeloid diff MLP: compounds promoting myeloid differentiation | calls only at 10 µM | ER-HoxA9 myeloid progenitors, lysozyme-GFP differentiation, flow cytometry | actives 1% (n = 360,000);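 active = normalized GFP-positive differentiation at or above the plate's own cutoff, the solvent-only control mean plus 3 SD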;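 also: cells exposed to compound for four days before flow analysis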
SENP1 inh: blocks the human SENP1 SUMO protease catalytic domain. inhibition, % at 10 µM. AID 624204. actives 0.21% (n = 360,000). recombinant SENP1 catalytic domain, CyPet-SUMO1-YPet FRET cleavage;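 active = inhibition at least 30% at 10 µM, raw YFP signal under a set limit, fluorescence ratio 0.5 to 1.5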;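 also: 0% = enzyme with DMSO and 100% = no enzyme wells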
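Test system: human SENP1 catalytic domain; medium: Tris pH 8 buffer plus EDTA, NaCl, BME, BSA, NP40, catalase; incubation: 50 min reaction at room temperature; technique: FRET, CFP and YFP emission; controls: no-enzyme low control and enzyme-plus-DMSO high control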
DAGLB inh: blocks human DAGLB lipase activity; Q8NCG7; HEK293T DAGLB membrane lysate, EnzChek fluorogenic substrate; inhibition, % at 5.17 µM; actives 0.059% (n = 340,000); AID 504411; in the data active = inhibition above about 34%;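 also: 0% = enzyme with vehicle and 100% = wells lacking enzyme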
Target sequence (Q8NCG7 whole entry, looked up): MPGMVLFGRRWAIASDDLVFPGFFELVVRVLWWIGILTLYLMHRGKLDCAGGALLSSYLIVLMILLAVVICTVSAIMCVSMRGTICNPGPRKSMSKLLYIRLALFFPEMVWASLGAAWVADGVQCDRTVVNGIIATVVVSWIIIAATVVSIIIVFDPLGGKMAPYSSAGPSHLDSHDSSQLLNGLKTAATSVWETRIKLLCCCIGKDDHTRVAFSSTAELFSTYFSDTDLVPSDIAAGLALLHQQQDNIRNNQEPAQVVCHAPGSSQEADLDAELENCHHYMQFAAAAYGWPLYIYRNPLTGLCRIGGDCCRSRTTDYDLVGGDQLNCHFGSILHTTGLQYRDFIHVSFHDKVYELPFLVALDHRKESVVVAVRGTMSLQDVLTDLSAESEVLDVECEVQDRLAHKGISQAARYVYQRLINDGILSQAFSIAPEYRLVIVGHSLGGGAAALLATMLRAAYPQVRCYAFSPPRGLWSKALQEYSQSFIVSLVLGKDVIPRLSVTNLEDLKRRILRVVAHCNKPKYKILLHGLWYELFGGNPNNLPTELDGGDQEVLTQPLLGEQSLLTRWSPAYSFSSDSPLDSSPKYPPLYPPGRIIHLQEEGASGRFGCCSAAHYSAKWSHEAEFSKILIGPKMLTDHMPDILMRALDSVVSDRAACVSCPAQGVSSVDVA
NRP1-CendR mod: modulators of CendR peptide binding to human neuropilin-1; O14786; FAM-RPARPAR peptide binding to NRP-1, fluorescence polarization; inhibition, % at 25 µM; actives 0.85% (n = 360,000);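 active = inhibition or corrected inhibition above about 18%, plus a signal ratio from 0.5 to 1.5, limit read from the data, passing the limit was not always enough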
MT1-MMP act inh: MT1-MMP (human) activation inhibition | P50281 | HT1080 RFP-PRO-GFP cells, GFP/RFP ratio fluorescence, overnight; percent of plate control window, DMSO zero | GFP/RFP ratio change, % at 20 µM | actives 0.061% (n = 360,000);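 active = GFP/RFP ratio change of at least 30% with cell ATP level not reduced by more than half and red fluorescence within 50% of control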
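Read-out: GFP/RFP fluorescence ratio; Test system: RFP-PRO-GFP reporter HT1080 cells; Compound dosing: single-point 20 µM compound, 1% DMSO; Times: overnight compound exposure at 37 °C.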
Active calls of the source: *; i = inactive; ? = inconclusive; . = no result given; + = active, no number; ! = repeats disagree. In the library only some 2.4% were active in any assay of this set; here they are far more common.

SMILES	beta cell repl	Myeloid diff MLP	SENP1 inh	DAGLB inh	NRP1-CendR mod	MT1-MMP act inh
CCCCOCCCNC(=O)C[C@@H]1C[C@@]2(C(=O)OC)CCCCC=C2N(Cc2ccc3c(c2)OCO3)C1=O	.	i	4.5	.	12.0	3.4
Cc1ccsc1-c1nc(C(N)=O)c2[nH]c(=O)n(-c3ccc(Cl)cc3)c2n1	-6.3	i	-53.6	1.6	-40.4	-7.1
CCOC(=O)Cc1ccc(NS(=O)(=O)c2ccc(SC)cc2)cc1	0.8	i	0.9	-8.3	24.7*	5.6
CCCCN1CC[C@H]2C=CC[C@@H](C(=O)NCc3ccc(OC)cc3)[C@H]2C1=O	-5.9	i	3.2	1.0	20.9*	0.0
NC(=O)c1oc2ccccc2c1NC(=O)c1nc2ccccc2s1	-2.3	i	-2.6	-1.4	24.1*	12.0
CCN1CCc2c(sc(NC(=O)Nc3ccc(Cl)c(Cl)c3)c2C(N)=O)C1	.	+	-27.2	-498.1	129.9	-186.3
Cc1csc(NC(=O)Nc2ccc(Cl)cc2)n1	-3.0	i	3.2	-0.6	26.3*	5.2
O=C(Cc1ccc(Cl)cc1)NCC(=O)N1CCC2(CC1)NCCc1[nH]cnc12	.	i	0.3	-1.6	-5.5	11.0
O=C(NC1CCCC(C(F)(F)F)C1)c1ccc([N+](=O)[O-])o1 (stereo unspecified)	-3.7	+	0.5	-5.8	-1.2	14.4
CN(C)c1ccc(Cl)c(NC(N)=S)c1	.	i	-1.7	0.0	1.1	-0.6
CCCCN(C=O)c1c(CC)nc2c(OCC(=O)N3CCOCC3)cccn12	.	i	-5.2	.	0.8	1.4
O=C(Nc1cccc(F)c1)NC1(C(=O)N2CCC(O)CC2)CCCCC1	1.3	i	1.3	0.4	24.4*	-2.0
NNc1nc2c(-c3ccc(F)cc3)nnn2c2ccccc12	-5.5	+	-31.5	-5.0	111.7	-36.9
CCCc1nnc(SCC(=O)N2C(C)CCCC2C)n1CC1CCCO1 (stereo unspecified)	-0.2	i	1.6	1.4	8.4	9.1
Cc1c(Cl)cccc1NC(=O)CNCc1ccccc1F	-2.1	i	-0.4	-1.8	-2.5	3.8
N#Cc1ccc(NC(=S)NCCN2CCOCC2)cc1	-0.8	i	0.1	0.2	1.3	3.3
O=C1CC[C@@H](OCc2ccccc2)CCN1CC[C@H](Sc1ccccc1)c1ccccc1	-7.5	i	-0.5	-12.7	29.1*	-0.1
Oc1ccc2[nH]cnc2c1CN1CCCCC1	-1.5	?	0.1	-0.7	25.2*	4.6
CCc1cccc(N(C(=O)c2csnn2)C(C(=O)NC2CCCCC2)c2cccnc2)c1 (stereo unspecified)	2.4	i	-1.1	1.5	12.2	-0.1
Cc1cc(C)n(C2CC(=O)N(c3cc(Cl)cc(Cl)c3)C2=O)n1 (stereo unspecified)	-2.4	i	0.2	-0.1	35.2*	7.9
CCCCNC(=O)C1c2ccccc2OCC(=O)N1Cc1ccc2c(c1)OCO2 (stereo unspecified)	.	i	1.4	.	19.3*	5.5
COC(C(=O)Nc1cccc(F)c1)c1ccccc1 (stereo unspecified)	-1.1	+	0.0	-2.2	7.7	4.1
Nc1n[nH]c2cc(=O)n(-c3ccc(Cl)cc3)nc12	1.1	i	-26.3	4.4	23.5	-2.0
CN1CCN(S(=O)(=O)c2cc([N+](=O)[O-])ccc2N/N=C/c2ccc(Cl)cc2)CC1	-5.5	i	-25.9	-0.2	-16.1	-1.0
Cc1ccc(Nc2c(-c3ccccc3O)nc3ncccn23)cc1	-1.8	i	12.1	4.7	25.3*	8.6
COc1ccc(S(=O)(=O)n2nc(-c3cc(OC)c(OC)c(OC)c3)cc2N)cc1OC	-0.9	i	2.3	2.7	-6.8	7.4
CCCc1nnc(NC(=O)c2cc3ccccc3oc2=O)s1	-4.6	i	-2.6	0.6	25.7*	3.8
CC1(C(=O)NS(=O)(=O)c2ccc(Cl)cc2)CCN1C(=O)c1ccccc1 (stereo unspecified)	.	i	-1.3	.	1.0	-0.9
